# Test results published in ChEMBL document CHEMBL2203146, “Search for anticonvulsant and analgesic active derivatives of dihydrofuran-2(3H)-one” (Bioorg Med Chem, 2012).
# The source made the active and inactive calls.
# Experiments:
# [1] = tested on: Mus musculus; test: […] activity in ip dosed albino CF1 mouse assessed as inhibition of phenylbenzoquinone-induced writhing administered after 30 mins prior challenge; format: functional
# How it was run: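 Male Albino Swiss (CD-1) mice, 6-8 per dose. Compound given ip in 0.5% methylcellulose. 30 min later, 0.25 ml of 0.02% phenylbenzoquinone injected. After 5 min, writhes counted over 10 min. % effect = (vehicle mean − drug mean)/vehicle mean × 100. ED50 derived; Student's t-test.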
# [2] = tested on: Mus musculus; test: Anticonvulsant activity in albino CF1 mouse assessed as protection against subcutaneous metrazol-induced seizures at 30 to 300 mg/kg, ip after 0.5 to 4 hrs; format: functional, organism-based
# How it was run: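 CF No. 1 male mice dosed ip at 30, 100 or 300 mg/kg (saline or 0.5% methylcellulose), then given pentetrazole 85 mg/kg sc as 0.5% solution in posterior midline. Watched 30 min. Protection means no threshold seizure (single clonic spasm episode of at least 5 s). Expressed as protected/tested.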
# [3] = tested on: Mus musculus; test: Neurotoxicity in albino CF1 mouse assessed as minimal motor impairment at 100 mg/kg, ip after 0.5 hr by rotorod test; format: toxicity, organism-based; design: dose 100 mg/kg, route intraperitoneal; conditions: in vivo
# How it was run: (§1)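 Rotarod in male CF No. 1 mice after ip dosing (30, 100, 300 mg/kg; saline or 0.5% methylcellulose) at 15–240 min. Knurled plastic rod, 1-inch diameter, 6 rpm. Toxicity means failing to stay on for 1 min on three successive attempts. Recorded as toxic/tested.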
# [4] = tested on: Mus musculus; test: Neurotoxicity in albino CF1 mouse assessed as minimal motor impairment at 100 mg/kg, ip after 4 hrs by rotorod test; format: toxicity, organism-based; design: dose 100 mg/kg, route intraperitoneal; conditions: in vivo; how it was run: as §1
# [5] = tested on: Mus musculus; test: Anticonvulsant activity in albino CF1 mouse assessed as protection against maximal electroshock-induced seizures at 100 mg/kg, ip after 0.5 hr; format: functional, organism-based; design: dose 100 mg/kg
# How it was run: (§2)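 Male albino CF No. 1 mice (18–25 g) dosed ip at 30, 100 and 300 mg/kg in saline or 0.5% methylcellulose, tested 15, 30, 60 and 240 min after dosing. Maximal electroshock seizures elicited with 60-cycle alternating current. Scored as animals protected/animals tested, small qualitative groups.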
# [6] = tested on: Mus musculus; test: Anticonvulsant activity in albino CF1 mouse assessed as protection against maximal electroshock-induced seizures at 300 mg/kg, ip after 0.5 hr; format: functional, organism-based; design: dose 300 mg/kg; how it was run: as §2
# [7] = tested on: Mus musculus; test: Neurotoxicity in albino CF1 mouse assessed as minimal motor impairment at 300 mg/kg, ip after 0.5 hr by rotorod test; format: toxicity, organism-based; design: dose 300 mg/kg, route intraperitoneal; conditions: in vivo; how it was run: as §1
# [8] = tested on: Mus musculus; test: Anticonvulsant activity in albino CF1 mouse assessed as protection against maximal electroshock-induced seizures at 100 mg/kg, ip after 4 hrs; format: functional, organism-based; design: dose 100 mg/kg; how it was run: as §2
# [9] = tested on: Mus musculus; test: Anticonvulsant activity in albino CF1 mouse assessed as protection against maximal electroshock-induced seizures at 300 mg/kg, ip after 4 hrs; format: functional, organism-based; design: dose 300 mg/kg; how it was run: as §2
# [10] = tested on: Mus musculus; test: Neurotoxicity in albino CF1 mouse assessed as minimal motor impairment at 300 mg/kg, ip after 4 hrs by rotorod test; format: toxicity, organism-based; design: dose 300 mg/kg, route intraperitoneal; conditions: in vivo; how it was run: as §1
# [11] = tested on: Mus musculus; test: Anticonvulsant activity in albino CF1 mouse assessed as protection against maximal electroshock-induced seizures at 100 mg/kg, ip after 0.25 hr; format: functional, organism-based; design: dose 100 mg/kg; how it was run: as §2
# [12] = tested on: Mus musculus; test: Neurotoxicity in albino CF1 mouse assessed as minimal motor impairment at 100 mg/kg, ip after 0.25 hr by rotorod test; format: toxicity, organism-based; design: dose 100 mg/kg, route intraperitoneal; conditions: in vivo; how it was run: as §1
# [13] = tested on: Mus musculus; test: Neurotoxicity in albino CF1 mouse assessed as minimal motor impairment at 100 mg/kg, ip after 1 hr by rotorod test; format: toxicity, organism-based; design: dose 100 mg/kg, route intraperitoneal; conditions: in vivo; how it was run: as §1
# [14] = tested on: Mus musculus; test: Anesthetic activity in […] assessed as latency in response to thermal stimuli administered as 2% solution, sc measured after 15 mins by modified tail immersion test; format: functional, albino CF1
# [15] = tested on: Mus musculus; test: Analgesic activity in albino CF1 mouse assessed as inhibition of heat-induced paw licking or jumping behaviour administered after 30 mins prior heat challenge by hot plate method; format: functional
# [16] = tested on: Mus musculus; test: Anticonvulsant activity in albino CF1 mouse assessed as protection against maximal electroshock-induced seizures at 100 mg/kg, ip after 1 hr; format: functional, organism-based; design: dose 100 mg/kg; how it was run: as §2
# [17] = tested on: Mus musculus; test: Anesthetic activity in albino CF1 mouse assessed as latency in response to thermal stimuli administered as 1% solution, sc measured after 15 mins by modified tail immersion test; format: functional
# How it was run: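 Male Albino Swiss (CD-1) mice, 6-8 per group, tested at 1% and 2% compound concentration. Tail distal 3 cm immersed in water at 50 ± 0.5 °C 15 min after treatment. Tail-withdrawal latency recorded with a 20 s cutoff. Value is % difference in latency vs vehicle-treated mice. Mean ± SEM, Student's t-test.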
SMILES,ED50 [1] [mg/kg],Activity [2],Activity [3],Activity [4],Activity [5],Activity [6],Activity [7],Activity [8],Activity [9],Activity [10],Activity [11],Activity [12],Activity [13],Activity [14] [%],ED50 [15] [mg/kg],Activity [16],Activity [17] [%]
CC(=O)Oc1ccccc1C(=O)O [ASPIRIN],39.2,,,,,,,,,,,,,,,,
Cc1cccc(C)c1NC1CCOC1=O (configuration not stated),,inactive,Non-toxic,Non-toxic,inactive,inactive,Non-toxic,inactive,inactive,Non-toxic,,,,,,,
O=C1OCCC1N1CCN(c2ccccc2)CC1 (racemic),2.4,inactive,Toxic,Non-toxic,inactive,Active,Toxic,inactive,inactive,Non-toxic,inactive,Non-toxic,Non-toxic,146,4,inactive,102
COc1ccc(N2CCN(C3CCOC3=O)CC2)cc1 (racemic),9.6,inactive,Non-toxic,Non-toxic,inactive,inactive,Non-toxic,inactive,inactive,Non-toxic,,,,49,32.5,,-3
O=C1CC(N2CCN(c3ccccc3)CC2)CO1 (racemic),,inactive,Toxic,Non-toxic,inactive,inactive,Toxic,inactive,inactive,Non-toxic,,,,,,,
Cl.O=C1OCCC1NCc1ccccc1 (racemic),2.4,inactive,Non-toxic,Non-toxic,inactive,inactive,Non-toxic,inactive,inactive,Non-toxic,,,,64,4.3,,1
O=C1OCCC1N1C(=O)c2ccccc2C1=O (racemic),4.5,inactive,Toxic,Non-toxic,inactive,inactive,Toxic,inactive,inactive,Non-toxic,,,,,33.9,,
O=C1OCCC1N1CCC(Cc2ccccc2)CC1 (racemic),,inactive,Non-toxic,Non-toxic,inactive,Active,Toxic,inactive,inactive,Toxic,inactive,Non-toxic,Non-toxic,,,inactive,
CC1CC(NCc2ccccc2)C(=O)O1.Cl (mixture of isomers),,inactive,Non-toxic,Non-toxic,inactive,inactive,Non-toxic,inactive,inactive,Non-toxic,,,,,,,
Cc1cccc(C)c1NC(=O)C1CCCCN1C (configuration not stated) [MEPIVACAINE],,,,,,,,,,,,,,117,,,95
CCN(CC)CC(=O)Nc1c(C)cccc1C [LIDOCAINE],,,,,,,,,,,,,,173,,,132
Cl.O=C1OCCC1N1CCOCC1 (racemic),5.4,inactive,Non-toxic,Non-toxic,inactive,inactive,Toxic,inactive,inactive,Non-toxic,,,,,9.9,,
O=C1OCCC1NCc1ccccc1C(F)(F)F (racemic),,inactive,Non-toxic,Non-toxic,inactive,inactive,Non-toxic,inactive,inactive,Non-toxic,,,,,,,
C/C(NCc1ccccc1)=C1\CCOC1=O,,inactive,Non-toxic,Non-toxic,inactive,Active,Non-toxic,inactive,inactive,Non-toxic,inactive,Non-toxic,Non-toxic,,,inactive,
CC1CC(N2CCN(c3ccccc3)CC2)C(=O)O1 (mixture of isomers),,inactive,Non-toxic,Non-toxic,inactive,Active,Toxic,inactive,inactive,Non-toxic,inactive,Non-toxic,Non-toxic,,,inactive,
COc1cc2c(cc1OC)CN(C1CCOC1=O)CC2 (racemic),6.1,inactive,Non-toxic,Non-toxic,inactive,inactive,Non-toxic,inactive,inactive,Non-toxic,,,,,39.8,,
O=C1OCCC1N1CCN(c2ccc(F)cc2)CC1 (racemic),,inactive,Toxic,Toxic,inactive,inactive,Toxic,inactive,inactive,Toxic,,,,,,,
COc1ccc(CNC2CCOC2=O)cc1.Cl (racemic),,inactive,Non-toxic,Non-toxic,inactive,inactive,Non-toxic,inactive,inactive,Non-toxic,,,,,,,
CN1CC[C@]23c4c5ccc(O)c4O[C@H]2[C@@H](O)C=C[C@H]3[C@H]1C5 [MORPHINE],2.4,,,,,,,,,,,,,,3.4,,
COc1cccc(N2CCN(C3CCOC3=O)CC2)c1 (racemic),3,inactive,Non-toxic,Non-toxic,inactive,Active,Non-toxic,inactive,inactive,Non-toxic,,,,75,3.2,,6
COc1ccc(CCN/C(C)=C2/CCOC2=O)cc1OC,,inactive,Non-toxic,Non-toxic,inactive,Active,Non-toxic,inactive,inactive,Non-toxic,inactive,Non-toxic,Non-toxic,,,inactive,
